This excerpt belongs to a sample that is enriched for hits.
CHOP inh = inhibitors of CHOP induction in ER stress response; CHO-K1 CHOP-promoter luciferase, tunicamycin-induced, 15-18 h; inhibition, % at 10 µM; 3.8% of 220,000 active; AID 2732;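 active = compounds that reduced the stress-induced luciferase reporter signal by more than about 70% of percent inhibition, limit read from the data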
V-ATPase pHluor = regulators of yeast V-ATPase proton transport | 0.37% of 350,000 active | S. cerevisiae, pHLuorin cytosolic pH fluorescence | response, % at 10 µM; in the data active = response mostly above about 7.3%, no sharp cut-off; inactive = mostly below about 5.4%; also: actives read high
CHOP UPR activ = activators of apoptotic arm of unfolded protein response (CHOP); CHO-CHOP luciferase reporter, UPR activation, luminescence; percent of tunicamycin response over DMSO baseline; activation, % at 10 µM; 0.34% of 330,000 active;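 active = at 10 µM dose, activation of 40% or more, normalized to positive control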
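System: CHO CHOP reporter cells. Amount: 500 cells per well. Buffer or medium: F12 medium, 10% FBS. Compound dosing: one dose, 10 µM in 0.5% DMSO. Incubation: 6 h compound exposure at 37 °C after overnight seeding. Technique: Steady-Glo luciferase luminescence. Benchmarks: tunicamycin and DMSO controls.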
UPR XBP1 act = adaptive UPR (XBP1) activation. CHO-XBP1 luciferase reporter, IRE1-XBP1 UPR activation, luminescence; percent of tunicamycin response, DMSO as zero. activation, % at 20 µM. 0.33% of 330,000 active;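 active = versus positive control, 20 µM dose yields 30% or more activation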
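Material: CHO-XBP1 cells stably carrying IRE1-XBP1-driven luciferase reporter / Amount: 1000 cells per well / Compound: 20 µM, 1% DMSO / Times: 6 h treatment, 37 °C / Detection: luciferase luminescence / Measure: % activation of reporter signal versus tunicamycin and DMSO controls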
TbMetRS inhib = blocks T. brucei methionyl-tRNA synthetase activity. purified T. brucei MetRS, ATP depletion, Kinase-Glo luminescence. inhibition, % at 11.9 µM. 0.4% of 360,000 active. AID 624268;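 active = inhibition above a per-plate cutoff of the control wells' mean inhibition plus 3 SD, cut at about 5.5% in these data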
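Test system: purified T. brucei MetRS enzyme. Also added: ATP, methionine and E. coli bulk tRNA substrates. Compound: 11.9 µM single point. Schedule: 15 min enzyme-compound preincubation, 2 h reaction, 10 min detection, 25 °C. Signal: luciferase luminescence of residual ATP, Kinase-Glo. Evaluation: percent inhibition versus plate control medians. Controls: DMSO wells, low control.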
Numbers stand for hits; 0 = inactive; - = no result given.

SMILES	CHOP inh	V-ATPase pHluor	CHOP UPR activ	UPR XBP1 act	TbMetRS inhib
COc1ccc(N(C(=O)c2ccco2)C(C(=O)NC2CCCCC2)c2cccs2)cc1OC (stereo not drawn)	0	0	0	0	0
O=C(Cn1c(=O)oc2cc(S(=O)(=O)N3CCCCC3)ccc21)N1CCc2ccccc21	0	0	0	35	0
CC(C)C[C@@H]1CN(CCCC[C@H]2CNC(=O)C(=O)N2CCC2CCCCC2)C(=O)C(=O)N1Cc1ccccc1	-	-	-	-	0
CC1=CN2C(=N)/C(=C/c3ccc(Sc4ccc(Cl)cc4)o3)C(=O)N=C2S1	77	0	0	0	0
O=C(Nc1ccc(N2CCOCC2)cc1)c1csc([C@@H]2C[C@H](O)[C@@H](CO)O2)n1	-	-	-	-	0
CCOc1ccc(NC(=O)CCCc2cc(-c3ccc(OCC)cc3)on2)cc1	83	0	0	0	0
NC(=O)c1nsc(C(=O)N(c2ccc(F)cc2)C(C(=O)NCC2CCCO2)c2ccc3ncccc3c2)c1N (stereo not drawn)	-	0	0	0	0
CCOc1nc(Nc2ccc(F)cc2)nc(N2CCN(c3ccc(OC)cc3)CC2)n1	0	0	0	0	0
CCN(CC)c1cc(Cl)c2nonc2c1N	0	0	0	0	0
NC(=O)[C@H]1CC2(CC(c3cccc(NC(=O)[C@H]4CCC(=O)N4)c3)=NO2)CN1C(=O)c1cc([N+](=O)[O-])cc([N+](=O)[O-])c1 (stereo partly drawn)	0	0	0	0	0
Cn1cccc1C(=O)NC(=O)COC(=O)c1cc(S(=O)(=O)N2CCCCC2)ccc1Cl	0	0	0	0	0
Cn1c(/C(C#N)=C(\O)c2ccccc2Cl)nc2ccccc21	-	0	0	0	0
CC1(C)Cc2c(c(N3CCOCC3)nc3sc(C(=O)Nc4ccccc4)c(N)c23)CO1	-	0	0	0	0
O=C(CSc1nnc(CCCO)n1-c1ccccc1)Nc1nccs1	85	0	0	0	0
CCOc1ccc(NC(=O)CSc2nnc(COc3c(C)cccc3C)o2)cc1	87	0	0	0	0
O=C(NC1CCCCC1)C(c1ccco1)N(CCc1ccccc1)C(=O)C(F)(F)F (stereo not drawn)	0	0	0	0	0
Cc1ccc(Cn2ccc(NC(=O)CCSc3nc(-c4ccco4)cc(C(F)(F)F)n3)n2)cc1	90	0	0	0	0
O=C(NCCN1CCOCC1)c1cnn2c(-c3ccccc3)cc(-c3ccccc3)nc12	0	0	0	0	0
Cn1c(N/N=C2\CCCc3ccccc32)nc2c1c(=O)n(Cc1ccc(F)cc1)c(=O)n2C	83	0	-	-	0
Cc1cc(C)cc(NC(=O)Cn2nnc(C(=O)NCc3cccs3)c2N)c1	-	0	0	0	0
CCc1nnc(NC(=O)CCc2ccc(C)o2)s1	75	0	0	0	0
CCOc1ccc2[nH]c(C)c(CN3CCCCC3)c(=O)c2c1	0	0	0	0	0
O=c1c(-c2ccccc2)c1-c1ccccc1	0	-	58	0	-
CCOP(=O)(OCC)C(Nc1ccccc1)c1ccc2c(c1)OCO2 (stereo not drawn)	-	0	0	0	0
O=C(CN(Cc1ccco1)C(=O)c1ccccc1)Nc1ccc(Cl)c(Cl)c1	0	0	0	0	5.8
SMILES	CHOP inh	V-ATPase pHluor	CHOP UPR activ	UPR XBP1 act	TbMetRS inhib
O=C(Nc1ccc(Cl)c(Cl)c1)Nc1nccs1	79	0	0	0	0
Brc1cccc(-c2nnc(-c3ccccc3)o2)c1	75	0	0	0	0
COc1ccc(C(=O)N2CCC(n3c(C)nc4cc(F)ccc43)CC2)cc1	0	0	0	0	0
Cc1cc(NC(=O)CCSc2nc(-c3ccco3)cc(C(F)(F)F)n2)no1	0	0	0	0	0
COc1cc(/C=C/C(=O)c2ccc(NS(=O)(=O)c3ccc(C)cc3)cc2)cc(OC)c1O	0	113	-	-	0
Cc1cccc(S(=O)(=O)NC(=O)C2(C)CCN2C(=O)Cc2ccc(C(C)(C)C)cc2)c1 (stereo not drawn)	-	-	-	-	0
Fc1ccc(N=c2ssnc2Cl)c(F)c1	82	0	0	0	0
CCCC(c1nnnn1C(C)(C)C)N1CCN(C(=O)c2ccco2)CC1 (stereo not drawn)	0	0	0	0	0
CC1(C)CN(Cc2ccccc2)C(=O)[C@H]1CC(=O)Nc1ccc(Br)cc1	-	0	-	-	0
Cc1cccc(N2CCN(C(=O)CCCOc3ccccc3)CC2)c1C	83.9	0	0	0	0
CSC1=N/C(=C\c2c(F)cccc2Cl)C(=O)S1	74	0	0	0	0
COc1cc(NS(=O)(=O)c2ccc(Nc3nc(-c4ccccc4)cs3)cc2)nc(OC)n1	90	0	-	-	0
Cc1ccc(NC(=O)CCSc2nnnn2-c2ccc3c(c2)OCO3)cc1C	73	0	0	0	0
Cc1cccc(NC(=O)c2ccc(NS(=O)(=O)c3cccc4cccnc34)cc2)c1	-	0	-	-	0
Cn1c(=O)c2cc(NC(=O)Nc3ccccc3)ccc2n1Cc1ccccc1	-	-	-	-	0
O=C(c1cc(F)ccc1F)C1CCCN(C(=O)c2ccc3nccnc3c2)C1 (stereo not drawn)	-	0	0	0	0
O=C(NC(=S)Nn1cnc2c(cnn2-c2ccccc2)c1=O)c1ccc(Oc2ccccc2)cc1	73.4	0	0	0	0
Cc1sc2nc(C(C)Nc3ccccc3N3CCOCC3)[nH]c(=O)c2c1C (stereo not drawn)	75	0	0	0	0
CCN1CCCC1Cn1cnc2c([nH]c3ccc(C)cc32)c1=O (stereo not drawn)	0	0	0	0	0
N#Cc1ccc(N=c2ssnc2Cl)cc1	86	0	0	0	0
O=C(CC1S/C(=N/N=C/c2ccco2)NC1=O)Nc1cccc(Cl)c1Cl (stereo not drawn)	94	0	0	0	0
Cc1ccc(/C=C2\SC(=S)N(CCCC(=O)NNC(=O)c3ccccc3O)C2=O)cc1	98	0	0	0	0
COc1ccc(-c2noc(CCCC(=O)O)n2)cc1	83.7	0	0	0	0
CCN(CC)c1nc(-c2cccc(OC)c2O)nc2ccccc12	88.1	0	0	0	0
CC(C)C(c1nnnn1Cc1ccccc1)N1CCc2ccccc2C1 (stereo not drawn)	76	0	0	0	0
SMILES	CHOP inh	V-ATPase pHluor	CHOP UPR activ	UPR XBP1 act	TbMetRS inhib
CSc1ccccc1NC(=O)CN(c1cc(C)cc(C)c1)S(C)(=O)=O	0	0	0	0	0
COc1ccccc1/C=C\C=N\n1c(-c2ccc(Cl)cc2)n[nH]c1=S	89	0	0	0	0
COC(=O)Oc1c(Br)c(=O)oc2ccccc12	85	0	0	0	0
Cc1ccc(/C=N/c2sc3c(c2C#N)CCCCC3)o1	77	0	0	0	0
Cc1ccccc1OCCCN1C(=O)C(=O)c2cccc(C)c21	107.3	0	0	0	0
CCC(C)(C)C1CCc2c(sc(NC(=O)c3ccoc3C)c2C(N)=O)C1 (stereo not drawn)	72	0	0	0	0
CC(C)Cc1nnc(NC(=O)CCC(=O)N2CCN(Cc3ccc(Cl)cc3)CC2)s1	-	0	0	0	0
Cc1cc(C)cc(NC(=S)N2CC(C)OC(C)C2)c1 (stereo not drawn)	-	0	0	0	0
CCOC(=O)C1=C(COC(=O)c2cc(S(=O)(=O)N3CCOCC3)ccc2F)NC(=O)NC1C (stereo not drawn)	-	0	-	-	0

Screens from PubChem BioAssay.
